This is a sample that favours compounds with a hit; in the whole collection about 10% have one here.
PMI activator: activators of human PMI, primary screen, biochemical, fluorescence intensity, near-Km mannose 6-phosphate. purified human PMI, coupled resazurin fluorescence, 20 min; hits give high values; 1 = vehicle control, 0 substrate-free wells. activation factor at 20 µM. 0.005% of 190,000 active. AID 1214, 2008;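 active means activation factor of 2 or more at 20 µM, relative to plate controls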
Target sequence (P34949 whole entry, looked up): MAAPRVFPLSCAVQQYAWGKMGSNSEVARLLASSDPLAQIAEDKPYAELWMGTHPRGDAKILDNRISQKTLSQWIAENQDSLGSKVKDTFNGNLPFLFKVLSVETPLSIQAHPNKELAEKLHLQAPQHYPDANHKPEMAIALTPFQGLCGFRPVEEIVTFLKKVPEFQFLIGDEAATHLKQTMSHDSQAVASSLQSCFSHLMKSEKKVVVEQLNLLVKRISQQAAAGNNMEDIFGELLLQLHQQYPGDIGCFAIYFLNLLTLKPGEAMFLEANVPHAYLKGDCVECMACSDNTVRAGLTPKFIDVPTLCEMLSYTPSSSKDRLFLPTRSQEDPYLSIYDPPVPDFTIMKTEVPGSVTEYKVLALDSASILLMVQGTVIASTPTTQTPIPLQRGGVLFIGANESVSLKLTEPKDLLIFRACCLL
Diaph act CS: compounds boosting diaphorase resazurin reduction – biochemical, uHTS, resorufin fluorescence, counter-screen for diaphorase-coupled primary assays, primary screen | Diaphorase/resazurin coupled assay, 16 min; hits give high values; 1 = vehicle wells, 0 = NADH-free wells | activation factor at 20 µM | 0.005% of 190,000 active;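 active means diaphorase activity raised at least twofold by the compound at 20 µM; inactive means activation factor below 2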
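Material: purified diaphorase enzyme from Clostridium kluyveri / Medium: HEPES pH 7.4 buffer with MgCl2 and Tween 20 / Schedule: enzyme reaction of 16 min at room temperature / Measured by: resorufin fluorescence, excitation 544 nm, emission 590 nm / Evaluation: rise in resorufin formation, marking diaphorase activation or chemical reduction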
PMI act satM6P: human PMI activators, high substrate, primary screen, biochemical, fluorescence intensity, near-saturating mannose 6-phosphate. Mannose-6-phosphate isomerase (Homo sapiens), P34949. coupled PMI enzyme assay, resazurin fluorescence, 20 min; hits give high values; 1 = untreated enzyme, 0 = substrate-free blank. activation factor at 20 µM. 0.34% of 190,000 active. AID 1216, 2008;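 active means activation factor of 2 or more at 20 µM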
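Test system: Human PMI in coupled enzyme assay | Input: 15 ng/mL PMI | Medium: HEPES-buffered pH 7.4 with magnesium and detergent | Compound: One concentration, 20 µM, in 1% DMSO | Incubation: Enzyme reaction with compound 20 min at room temperature | Detection: Diaphorase-driven resazurin-to-resorufin fluorescence, excitation 544, emission 590 nm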
L major viab: Leishmania major promastigote growth inhibition, primary screen. 9% of 200,000 active. inhibition, % at 10 µM. Leishmania major promastigotes, resazurin fluorescence viability. AID 1063, 2008; in the data active means inhibition above about 50%;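 further: promastigotes grown with compound for 44 hours at 28 °C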
WT yeast gro inh: growth inhibition of WT strain, primary screen, mitochondrial fusion inhibitor project, WT and mutant strains, chemical genetic. mitochondrial fusion phenotypic screen. inhibition, % at 10 µM. AID 1362, 2008. 2.1% of 190,000 active; in the data active means inhibition above about 58%; tested in S. cerevisiae
Large screens that a line does not name were inactive.

O=c1[nH]c(=O)n(CCc2ccccc2)c(O)c1C=NCc1ccc2c(c1)OCO2	none
Cc1oc(-c2ccccc2)nc1CN1C(=O)CN=C(c2ccccc2)c2ccccc21	WT yeast gro inh 58.4
Cc1ccc(NC2=NCCCS2)c(C)c1C	none
CCOC(=O)c1c(-n2c(C)cc(/C=C3\C(=O)NC(=O)N(C)C3=O)c2C)sc2c1CCCC2	L major viab 92.5
CC(C)(C)c1nc(NCc2ccc3c(c2)OCO3)c2nnn(Cc3ccccc3Cl)c2n1	none
Cc1cc(C)c(C(=O)CN2CCOCC2)c(C)c1	PMI act satM6P 2.1
Cc1ccccc1Cc1c(C)nc2nc(SCC(=O)N3CCC4(CC3)OCCO4)nn2c1C	L major viab 73
Cc1nn(Cc2ccccc2)c(C)c1C(=O)OCC(=O)NC1CCS(=O)(=O)C1 (stereo not given)	none
CCCCOc1ccc(CN2CCN(CC)CC2)cc1	L major viab 86
Clc1ccc(COC(Cn2ccnc2)c2ccc(Cl)cc2Cl)cc1 (stereo not given)	L major viab 98
COc1ccc(C2SCC(=O)Nc3c2c(C)nn3-c2ccccc2)cc1OC (stereo not given)	L major viab 62.4
O=C(Cn1nc(-c2ccccc2)ccc1=O)N1CCC2(CC1)OCCO2	none
Cc1ccc(N2Cc3ccccc3C2=N)cc1[N+](=O)[O-]	none
CC(C)CN(CC(C)C)c1ccc(C=C2C(=O)NC(=S)NC2=O)cc1[N+](=O)[O-]	L major viab 81
O=c1c2ccccc2[se]n1-c1ccccc1	WT yeast gro inh 97 (no result: PMI activator, PMI act satM6P)
O=C(NC[P+](=O)O)OCc1ccccc1	none
COc1c(C)cc(C(=O)C2CCCN(Cc3ccccn3)C2)cc1C (stereo not given)	L major viab 100
c1ccc(Cn2ccnc2)cc1	none
Clc1ccc(CSC(Cn2ccnc2)c2ccc(Cl)cc2Cl)cc1 (stereo not given)	L major viab 99
CCCCCCOc1ccc(CN2CCN(CCO)CC2)cc1	L major viab 99
Cc1cccc(N2C(=O)NC(=O)C3(Cc4cc(C)ccc4N(C)C3)C2=O)c1 (stereo not given)	none
O=c1c2cc(Cl)cc(Cl)c2nc(CN2CCOCC2)n1-c1ccccc1F	none
CCOC(=O)COc1ccc2c(c1)c(C(C)=O)c(C)n2Cc1ccccc1	L major viab 76
O=C(Cc1ccc(Cl)c(Cl)c1)NCC1(N2CCOCC2)CCCCC1	none
CCCCCCn1c(O)c(C=NCCN2CCOCC2)c(=O)[nH]c1=O	none
Clc1ccc(-c2nc3ccc(Cl)cn3c2CN2CCOCC2)cc1	L major viab 53
Cc1ccnc(NS(=O)(=O)c2ccc(N=Cc3c(O)n(C)c(=O)n(C)c3=O)cc2)n1	none
Cc1ccc2c(c1)N(N=O)CCC2	none
COc1c(C)cc(C(=O)C2CCCN(Cc3cnc(C)s3)C2)cc1C (stereo not given)	L major viab 70
O=C1NC(=O)C(=Cc2cc(Cl)ccc2OCc2ccc(C(=O)O)cc2)C(=O)N1	L major viab 94
O=C(c1ccc(-c2ccccc2)cc1)C1CCCN(Cc2ccn[nH]2)C1 (stereo not given)	L major viab 98.5
CC(=O)N1N=C2C3CCN(CC3)C2C1c1cccc2ccccc12 (stereo not given)	none
CC[N+](C)(CC)CCCOC(=O)C(O)(c1ccccc1)C1CCCCC1 (stereo not given)	none
O=C(O)c1cccc2nc3ccccc3nc12	L major viab 99.8
CCCCCSc1cc(OC)c(CCN)cc1OC	L major viab 91.7
COc1ccc(C(=O)N2CCOCC2)cc1S(=O)(=O)N1CCC(C)CC1	none
CCc1ccc(C2=NN(CCC(=O)N3CCC4(CC3)OCCO4)C(=O)CC2)cc1	none
CC(C)(C)c1ccc(C(=O)C2CCCN(Cc3ccon3)C2)cc1 (stereo not given)	L major viab 80
CCCC(=O)Nc1ccc(N2CCN(CC)CC2)c(Cl)c1	none
